Measured values from ChEMBL document CHEMBL4004808, “Antibacterial and Cytotoxic Phenolic Metabolites from the Fruits of Amorpha fruticosa” (J Nat Prod, 2017).
In brackets after ≈: the same amount, converted by molar mass. Activity calls are given as the source filed them. The calls are words filed in the database; no cut-off is given here.

What was measured:
Enterococcus faecium [1] = experiment: Antibacterial activity against Enterococcus faecium ATCC 35667 by broth microdilution method; type: functional
Summary of the method: (§1)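 MIC by broth microdilution following CLSI recommendations; moxifloxacin as positive control, DMSO as negative control.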

Enterococcus faecalis [2] = experiment: Antibacterial activity against Enterococcus faecalis ATCC 29212 by broth microdilution method; type: functional
Summary of the method: (§2)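 MIC determined by broth microdilution following CLSI recommendations, with moxifloxacin as positive control and DMSO as negative control.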

Enterococcus faecalis [3] = experiment: Antibacterial activity against vancomycin-resistant Enterococcus faecalis ATCC 51299 by broth microdilution method; type: functional; summary of the method: as §2
THP-1 = experiment: Cytotoxicity against human THP1 cells after 48 hrs by resazurin dye-based fluorescence analysis; type: cell-based; conditions: THP-1, 48 h
Enterococcus faecium [4] = experiment: Antibacterial activity against Enterococcus faecium ATCC 700221 by broth microdilution method; type: functional; summary of the method: as §1
Acinetobacter baumannii = experiment: Antibacterial activity against Acinetobacter baumannii ATCC BAA1605 by broth microdilution method; type: functional; summary of the method: as §1
Staphylococcus aureus [5] = experiment: Antibacterial activity against Staphylococcus aureus ATCC 25923 by broth microdilution method; type: functional
L5178Y = experiment: Cytotoxicity against mouse L5178Y cells by MTT assay; type: functional, cell-based
Summary of the method: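 MTT proliferation assay on the L5178Y murine lymphoma line, run three times; kahalalide F as positive control and 0.1% DMSO in medium as negative control.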

[6] = test system: Mycobacterium tuberculosis; experiment: Antibacterial activity against Mycobacterium tuberculosis by broth microdilution method; type: functional
Staphylococcus aureus [7] = experiment: Antibacterial activity against methicilin-resistant Staphylococcus aureus ATCC 700699 by broth microdilution method; type: functional; conditions: Mu50; summary of the method: as §2
MRC5 = experiment: Cytotoxicity against human MRC5 cells after 48 hrs by resazurin dye-based fluorescence analysis; type: cell-based; conditions: MRC5, 48 h

| SMILES | MIC (Enterococcus faecium [1]) | MIC (Enterococcus faecalis [2]) | MIC (Enterococcus faecalis [3]) | IC50 (THP-1) | MIC (Enterococcus faecium [4]) | MIC (Acinetobacter baumannii) | MIC (Staphylococcus aureus [5]) | Activity (L5178Y) | MIC [6] | MIC (Staphylococcus aureus [7]) | IC50 (L5178Y) | IC50 (MRC5) |
| --- | --- | --- | --- | --- | --- | --- | --- | --- | --- | --- | --- | --- |
| CC(C)=CCC/C(C)=C/Cc1c(O)cc(CCc2ccccc2)cc1O | 12.5 µM (≈ 4.38 µg/mL) | 25 µM (≈ 8.76 µg/mL) | 12.5 µM (≈ 4.38 µg/mL) | 50 µM | 12.5 µM (≈ 4.38 µg/mL) | > 50 µM | 25 µM (≈ 8.76 µg/mL) | inactive | > 50 µM | 6.3 µM (≈ 2.21 µg/mL) |  |  |
| COc1cc2c(cc1OC)[C@@H]1C(=O)c3c(O)cc4c(c3O[C@@H]1CO2)C=CC(C)(C)O4 [TOXICAROL] |  |  |  |  |  |  |  |  |  |  | 0.2 µM |  |
| COc1cc(/C=C/c2ccccc2)cc(OC)c1C/C=C(\C)CCC=C(C)C | 100 µM (≈ 37.7 µg/mL) | > 100 µM | > 100 µM | 100 µM | > 100 µM | > 50 µM | > 100 µM | inactive | > 50 µM | > 100 µM |  | 100 µM |
| COc1c(N2C[C@@H]3CCCN[C@@H]3C2)c(F)cc2c(=O)c(C(=O)O)cn(C3CC3)c12 [MOXIFLOXACIN] | 1.9 µM (≈ 0.763 µg/mL) | 0.9 µM (≈ 0.361 µg/mL) | 0.9 µM (≈ 0.361 µg/mL) |  | 7.8 µM (≈ 3.13 µg/mL) |  | < 0.9 µM |  |  | 3.8 µM (≈ 1.53 µg/mL) |  |  |
| CC(C)=CCC/C(C)=C/Cc1c(O)ccc(C(=O)/C=C/c2ccc(O)cc2)c1O [XANTHOANGELOL] | 12.5 µM (≈ 4.91 µg/mL) | 12.5 µM (≈ 4.91 µg/mL) | 6.3 µM (≈ 2.47 µg/mL) | 25 µM | 3.1 µM (≈ 1.22 µg/mL) | > 50 µM | 25 µM (≈ 9.81 µg/mL) |  | > 50 µM | 3.1 µM (≈ 1.22 µg/mL) |  | 25 µM |
| CC(C)=CCC/C(C)=C/Cc1c(O)cc(/C=C\c2ccccc2)c(C(=O)O)c1O | 50 µM (≈ 19.6 µg/mL) | 50 µM (≈ 19.6 µg/mL) | 100 µM (≈ 39.2 µg/mL) | 100 µM | 100 µM (≈ 39.2 µg/mL) | > 50 µM | 50 µM (≈ 19.6 µg/mL) | inactive | > 50 µM | 100 µM (≈ 39.2 µg/mL) |  | 100 µM |
| COc1cc2c(cc1OC)-c1c(oc3c4c(ccc3c1=O)OC(C)(C)C=C4)CO2 [DEHYDRODEGUELIN] |  |  |  |  |  |  |  |  |  |  | 10.2 µM |  |
| CC(C)=CCC/C(C)=C/Cc1c(O)cc(/C=C/c2ccccc2)cc1O [AMORPHASTILBOL] | 6.3 µM (≈ 2.2 µg/mL) | 12.5 µM (≈ 4.36 µg/mL) | 6.3 µM (≈ 2.2 µg/mL) | 25 µM | 6.3 µM (≈ 2.2 µg/mL) | > 50 µM | 6.3 µM (≈ 2.2 µg/mL) | inactive | > 50 µM | 3.1 µM (≈ 1.08 µg/mL) |  | 50 µM |
| COc1cc(CCc2ccccc2)c(C(=O)O)c(O)c1C/C=C(/C)CCC=C(C)C | 6.3 µM (≈ 2.57 µg/mL) | 6.3 µM (≈ 2.57 µg/mL) | 6.3 µM (≈ 2.57 µg/mL) | 100 µM | 6.3 µM (≈ 2.57 µg/mL) | > 50 µM | 12.5 µM (≈ 5.11 µg/mL) | inactive | > 50 µM | 12.5 µM (≈ 5.11 µg/mL) |  | 100 µM |
| CC(C)=CCC/C(C)=C/Cc1c(O)cc(O)c2c1O[C@H](c1ccccc1)[C@H](O)C2=O | 100 µM (≈ 40.8 µg/mL) | 50 µM (≈ 20.4 µg/mL) | 100 µM (≈ 40.8 µg/mL) | 100 µM | 100 µM (≈ 40.8 µg/mL) | > 50 µM | 100 µM (≈ 40.8 µg/mL) |  | > 50 µM | 100 µM (≈ 40.8 µg/mL) |  | 100 µM |
| C=C(C)[C@H]1Cc2c(ccc3c2O[C@@H]2COc4cc(OC)c(OC)cc4[C@@H]2C3=O)O1 [ROTENONE] |  |  |  |  |  |  |  |  |  |  | 0.3 µM |  |
| CC(C)=CCC/C(C)=C\Cc1c(O)cc(CCc2ccccc2)c(C(=O)O)c1O | 100 µM (≈ 39.5 µg/mL) | 100 µM (≈ 39.5 µg/mL) | 100 µM (≈ 39.5 µg/mL) | 100 µM | 100 µM (≈ 39.5 µg/mL) | > 50 µM | 100 µM (≈ 39.5 µg/mL) | inactive | > 50 µM | 100 µM (≈ 39.5 µg/mL) |  | 100 µM |
| CC(C)=CCC/C(C)=C/Cc1c(O)cc(/C=C\c2ccccc2)cc1O | 100 µM (≈ 34.8 µg/mL) | 100 µM (≈ 34.8 µg/mL) | 100 µM (≈ 34.8 µg/mL) | 100 µM | 100 µM (≈ 34.8 µg/mL) | > 50 µM | 100 µM (≈ 34.8 µg/mL) | inactive | > 50 µM | 100 µM (≈ 34.8 µg/mL) |  | 100 µM |
| COC1=CC(=O)[C@]2(C=C1OC)OC[C@H]1Oc3c4c(cc(O)c3C(=O)[C@H]12)OC(C)(C)C=C4 |  |  |  |  |  |  |  |  |  |  | 1.3 µM |  |
| COc1ccc(-c2coc3c(C/C=C(\C)CCC=C(C)C)c(O)cc(O)c3c2=O)cc1O | 25 µM (≈ 10.9 µg/mL) | 50 µM (≈ 21.8 µg/mL) | 100 µM (≈ 43.7 µg/mL) | 50 µM | 25 µM (≈ 10.9 µg/mL) | > 50 µM | 100 µM (≈ 43.7 µg/mL) |  | > 50 µM | 100 µM (≈ 43.7 µg/mL) |  | 50 µM |
| COC1=C[C@]2(OC[C@H]3Oc4c(ccc5c4C=CC(C)(C)O5)C(=O)[C@H]32)C(=O)CC1=O |  |  |  |  |  |  |  |  |  |  | 7.6 µM |  |
| COc1cc2c(cc1OC)[C@@H]1C(=O)c3ccc4c(c3O[C@@H]1CO2)C[C@H](C(C)(C)O)O4 [DALPANOL] |  |  |  |  |  |  |  |  |  |  | 0.7 µM |  |
| COc1cc(O)c2c(c1)O[C@@H]1COc3cc(OC)c(OC)cc3[C@@H]1C2=O |  |  |  |  |  |  |  |  |  |  | 0.2 µM |  |
| COc1cc2c(cc1OC)[C@@H]1C(=O)c3ccc4c(c3O[C@@H]1CO2)C[C@H](C(C)(C)O[C@@H]1O[C@H](CO)[C@@H](O)[C@H](O)[C@H]1O)O4 |  |  |  |  |  |  |  |  |  |  | 1.7 µM |  |
| C/C=C1\NC(=O)[C@H](Cc2ccccc2)NC(=O)[C@@H](C(C)C)NC(=O)[C@@H](C(C)CC)NC(=O)[C@H](NC(=O)[C@H](NC(=O)[C@H](CCCN)NC(=O)[C@@H]2CCCN2C(=O)[C@H](NC(=O)[C@@H](NC(=O)[C@@H](NC(=O)[C@H](NC(=O)CCCC(C)C)C(C)C)C(C)O)C(C)C)C(C)C)C(C)CC)C(C)OC(=O)[C@H](C(C)C)NC1=O (some centres not stated) |  |  |  |  |  |  |  |  |  |  | 4.3 µM |  |
| COc1cc2c(cc1OC)[C@@H]1C(=O)c3ccc4c(c3O[C@@H]1CO2)C=CC(C)(C)O4 [DEGUELIN] |  |  |  |  |  |  |  |  |  |  | 0.2 µM |  |
| COc1cc2c(cc1OC)[C@@H]1C(=O)c3ccc(O)c(CC=C(C)C)c3O[C@@H]1CO2 [ROTENONIC ACID] |  |  |  |  |  |  |  |  |  |  | 0.6 µM |  |
| C=C(C)[C@@H](O)CC/C(C)=C/Cc1c(OC)cc(CCc2ccccc2)c(C(=O)O)c1O |  |  |  |  |  |  |  | inactive |  |  |  |  |
| C=C(CO)[C@H]1Cc2c(ccc3c2O[C@@H]2COc4cc(OC)c(OC)cc4[C@]2(O)C3=O)O1 [DABINOL] |  |  |  |  |  |  |  |  |  |  | 0.2 µM |  |
| CC(C)=CCC/C(C)=C/Cc1c(O)cc(/C=C/c2ccccc2)c(C(=O)O)c1O | 25 µM (≈ 9.81 µg/mL) | 25 µM (≈ 9.81 µg/mL) | 25 µM (≈ 9.81 µg/mL) | 100 µM | 25 µM (≈ 9.81 µg/mL) | > 50 µM | 12.5 µM (≈ 4.91 µg/mL) | inactive | > 50 µM | 12.5 µM (≈ 4.91 µg/mL) |  | 100 µM |
| C=C(C)[C@@H](O)CC/C(C)=C/Cc1c(O)cc(CCc2ccccc2)c(C(=O)O)c1O |  |  |  |  |  |  |  | inactive |  |  |  |  |
| COc1cc(CCc2ccccc2)c(C(=O)O)c(O)c1CC=C(C)C [AMORFRUTIN A] | 50 µM (≈ 17 µg/mL) | 100 µM (≈ 34 µg/mL) | 25 µM (≈ 8.51 µg/mL) | 50 µM | 25 µM (≈ 8.51 µg/mL) | > 50 µM | 50 µM (≈ 17 µg/mL) | inactive | > 50 µM | 6.3 µM (≈ 2.14 µg/mL) |  |  |
| COc1ccc(-c2coc3cc(O)c(C/C=C(\C)CCC=C(C)C)c(O)c3c2=O)cc1O | 25 µM (≈ 10.9 µg/mL) | 25 µM (≈ 10.9 µg/mL) | 50 µM (≈ 21.8 µg/mL) | 50 µM | 12.5 µM (≈ 5.46 µg/mL) | > 50 µM | 100 µM (≈ 43.7 µg/mL) |  | > 50 µM | 100 µM (≈ 43.7 µg/mL) |  | 50 µM |
